Results taken from ChEMBL document CHEMBL1811814, “Synthesis and evaluation of indole, pyrazole, chromone and pyrimidine based conjugates for tumor growth inhibitory activities--development of highly efficacious cytotoxic agents” (Eur J Med Chem, 2010).

Assays:
Format in all cases: functional
Design in all cases: scale not given: the % may be the effect or the level left
MCF7 = experiment: Growth inhibition of human MCF7 cells assessed tumor cell growth at 10^-5 M
Procedure, shortened: (§1)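 NCI 60-human-tumor-cell-line panel screen. Each compound was tested at a single concentration of 10^-5 M, and percent growth of tumor cells was recorded for each cell line. Growth inhibition was expressed from these percent-growth values.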

SK-MEL-2 = experiment: Growth inhibition of human SK-MEL-2 cells assessed tumor cell growth at 10^-5 M; procedure, shortened: as §1
SNB-75 = experiment: Growth inhibition of human SNB75 cells assessed tumor cell growth at 10^-5 M
Procedure, shortened: (§2)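 Single-dose screen at 10^-5 M across the 60 human tumor cell line panel, run to NCI standards. The value is the percent growth of each cell line in the presence of compound. Compounds active at this dose moved on to five-concentration testing (10^-4 to 10^-8 M).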

MDA-MB-468 = experiment: Growth inhibition of human MDA-MB-468 cells assessed tumor cell growth at 10^-5 M; procedure, shortened: as §1
A498 = experiment: Growth inhibition of human A498 cells assessed tumor cell growth at 10^-5 M; procedure, shortened: as §1
T47D = experiment: Growth inhibition of human T47D cells assessed tumor cell growth at 10^-5 M; procedure, shortened: as §2
SK-MEL-5 = experiment: Growth inhibition of human SK-MEL-5 cells assessed tumor cell growth at 10^-5 M; procedure, shortened: as §1
SK-MEL-28 = experiment: Growth inhibition of human SK-MEL-28 cells assessed tumor cell growth at 10^-5 M; procedure, shortened: as §1
SNB-19 = experiment: Growth inhibition of human SNB19 cells assessed tumor cell growth at 10^-5 M; procedure, shortened: as §2
CAKI-1 = experiment: Growth inhibition of human Caki1 cells assessed tumor cell growth at 10^-5 M; procedure, shortened: as §1
DU-145 = experiment: Growth inhibition of human DU145 cells assessed tumor cell growth at 10^-5 M; procedure, shortened: as §1
KM12 = experiment: Growth inhibition of human KM12 cells assessed tumor cell growth at 10^-5 M; procedure, shortened: as §1
Malme-3M = experiment: Growth inhibition of human MALME-3M cells assessed tumor cell growth at 10^-5 M; procedure, shortened: as §1
SF-539 = experiment: Growth inhibition of human SF539 cells assessed tumor cell growth at 10^-5 M; procedure, shortened: as §1
NCI-H23 = experiment: Growth inhibition of human NCI-H23 cells assessed tumor cell growth at 10^-5 M; procedure, shortened: as §1
MDA-MB-435 = experiment: Growth inhibition of human MDA-MB-435 cells assessed tumor cell growth at 10^-5 M; procedure, shortened: as §1
U-251 = experiment: Growth inhibition of human U251 cells assessed tumor cell growth at 10^-5 M; procedure, shortened: as §2
IGROV-1 = experiment: Growth inhibition of human IGROV1 cells assessed tumor cell growth at 10^-5 M; procedure, shortened: as §1
MDA-MB-231 = experiment: Growth inhibition of human MDA-MB-231 cells assessed tumor cell growth at 10^-5 M; procedure, shortened: as §1
HT-29 = experiment: Growth inhibition of human HT-29 cells assessed tumor cell growth at 10^-5 M; procedure, shortened: as §1
COLO 205 = experiment: Growth inhibition of human COLO205 cells assessed tumor cell growth at 10^-5 M; procedure, shortened: as §1
PC-3 = experiment: Growth inhibition of human PC3 cells assessed tumor cell growth at 10^-5 M; procedure, shortened: as §1
NCI-H226 = experiment: Growth inhibition of human NCI-H226 cells assessed tumor cell growth at 10^-5 M; procedure, shortened: as §1
SN12C = experiment: Growth inhibition of human SN12C cells assessed tumor cell growth at 10^-5 M; procedure, shortened: as §1
M14 = experiment: Growth inhibition of human M14 cells assessed tumor cell growth at 10^-5 M; procedure, shortened: as §1
CCRF-CEM = experiment: Growth inhibition of human CCRF-CEM cells assessed tumor cell growth at 10^-5 M; procedure, shortened: as §1
UACC-62 = experiment: Growth inhibition of human UACC62 cells assessed tumor cell growth at 10^-5 M; procedure, shortened: as §2
HOP-62 = experiment: Growth inhibition of human HOP62 cells assessed tumor cell growth at 10^-5 M; procedure, shortened: as §1
[1] = Growth inhibition of human […] cells assessed tumor cell growth at 10^-5 M; procedure, shortened: as §1
OVCAR-4 = experiment: Growth inhibition of human OVCAR4 cells assessed tumor cell growth at 10^-5 M; procedure, shortened: as §1
BT-549 = experiment: Growth inhibition of human BT549 cells assessed tumor cell growth at 10^-5 M; procedure, shortened: as §1
HL-60(TB) = experiment: Growth inhibition of human HL-60(TB) cells assessed tumor cell growth at 10^-5 M
Procedure, shortened: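 HL-60(TB), part of the 60-line panel, tested at a single concentration of 10^-5 M. The read-out is percent tumor cell growth relative to untreated growth.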

K562 = experiment: Growth inhibition of human K562 cells assessed tumor cell growth at 10^-5 M; procedure, shortened: as §1
SF-268 = experiment: Growth inhibition of human SF268 cells assessed tumor cell growth at 10^-5 M; procedure, shortened: as §1
EKVX = experiment: Growth inhibition of human EKVX cells assessed tumor cell growth at 10^-5 M; procedure, shortened: as §1
ACHN = experiment: Growth inhibition of human ACHN cells assessed tumor cell growth at 10^-5 M; procedure, shortened: as §1
RXF 393 = experiment: Growth inhibition of human RXF393 cells assessed tumor cell growth at 10^-5 M; procedure, shortened: as §1
HCT-15 = experiment: Growth inhibition of human HCT15 cells assessed tumor cell growth at 10^-5 M; procedure, shortened: as §1
OVCAR-3 = experiment: Growth inhibition of human OVCAR3 cells assessed tumor cell growth at 10^-5 M; procedure, shortened: as §1
SK-OV-3 = experiment: Growth inhibition of human SKOV3 cells assessed tumor cell growth at 10^-5 M; procedure, shortened: as §1
HCC 2998 = experiment: Growth inhibition of human HCC2998 cells assessed tumor cell growth at 10^-5 M; procedure, shortened: as §1
NCI-H322M = experiment: Growth inhibition of human NCI-H322M cells assessed tumor cell growth at 10^-5 M; procedure, shortened: as §1
MOLT-4 = experiment: Growth inhibition of human MOLT4 cells assessed tumor cell growth at 10^-5 M; procedure, shortened: as §1
NCI-H460 = experiment: Growth inhibition of human NCI-H460 cells assessed tumor cell growth at 10^-5 M; procedure, shortened: as §1
UO-31 = experiment: Growth inhibition of human UO31 cells assessed tumor cell growth at 10^-5 M; procedure, shortened: as §2
OVCAR-8 = experiment: Growth inhibition of human OVCAR8 cells assessed tumor cell growth at 10^-5 M; procedure, shortened: as §1
SR = experiment: Growth inhibition of human SR cells assessed tumor cell growth at 10^-5 M; procedure, shortened: as §2
UACC-257 = experiment: Growth inhibition of human UACC257 cells assessed tumor cell growth at 10^-5 M; procedure, shortened: as §2
HOP-92 = experiment: Growth inhibition of human HOP92 cells assessed tumor cell growth at 10^-5 M; procedure, shortened: as §1
SW-620 = experiment: Growth inhibition of human SW620 cells assessed tumor cell growth at 10^-5 M; procedure, shortened: as §2
OVCAR-5 = experiment: Growth inhibition of human OVCAR5 cells assessed tumor cell growth at 10^-5 M; procedure, shortened: as §1
LOX IMVI = experiment: Growth inhibition of human LOXIMVI cells assessed tumor cell growth at 10^-5 M; procedure, shortened: as §1
786-0 = experiment: Growth inhibition of human 786-0 cells assessed tumor cell growth at 10^-5 M; procedure, shortened: as §1
HCT-116 = experiment: Growth inhibition of human HCT116 cells assessed tumor cell growth at 10^-5 M; procedure, shortened: as §1
SF-295 = experiment: Growth inhibition of human SF295 cells assessed tumor cell growth at 10^-5 M; procedure, shortened: as §1
[2] = Growth inhibition of human Hs 578T cells assessed tumor cell growth at 10^-5 M; procedure, shortened: as §1
NCI/ADR-RES = experiment: Growth inhibition of human NCI/ADR-RES cells assessed tumor cell growth at 10^-5 M; procedure, shortened: as §1
A549 = experiment: Growth inhibition of human A549 cells assessed tumor cell growth at 10^-5 M; procedure, shortened: as §1
TK-10 = experiment: Growth inhibition of human TK10 cells assessed tumor cell growth at 10^-5 M; procedure, shortened: as §2
NCI-H522 = experiment: Growth inhibition of human NCI-H522 cells assessed tumor cell growth at 10^-5 M; procedure, shortened: as §1

SMILES: CC1=NN(c2cccc(Cl)c2)C(=O)/C1=C\c1coc2ccccc2c1=O
- Activity (MCF7): 86.4%
- Activity (SK-MEL-2): 96.49%
- Activity (SNB-75): 94.9%
- Activity (MDA-MB-468): 106.03%
- Activity (A498): 114.05%
- Activity (T47D): 92.99%
- Activity (SK-MEL-5): 109.62%
- Activity (SK-MEL-28): 109.94%
- Activity (SNB-19): 102.59%
- Activity (CAKI-1): 96.64%
- Activity (DU-145): 115.23%
- Activity (KM12): 113.31%
- Activity (Malme-3M): 107.7%
- Activity (SF-539): 95.06%
- Activity (NCI-H23): 88.35%
- Activity (MDA-MB-435): 110.64%
- Activity (U-251): 97.41%
- Activity (IGROV-1): 105.92%
- Activity (MDA-MB-231): 98.59%
- Activity (HT-29): 114.92%
- Activity (COLO 205): 138.42%
- Activity (PC-3): 108.19%
- Activity (NCI-H226): 93.17%
- Activity (SN12C): 100.25%
- Activity (M14): 63.48%
- Activity (CCRF-CEM): 97.52%
- Activity (UACC-62): 92.44%
- Activity (HOP-62): 110.49%
- Activity [1]: 72.35%
- Activity (OVCAR-4): 99.9%
- Activity (BT-549): 98.21%
- Activity (HL-60(TB)): 106.16%
- Activity (K562): 109.12%
- Activity (SF-268): 101.34%
- Activity (EKVX): 110.36%
- Activity (ACHN): 96.23%
- Activity (RXF 393): 96.69%
- Activity (HCT-15): 92.73%
- Activity (OVCAR-3): 123.01%
- Activity (SK-OV-3): 103.95%
- Activity (HCC 2998): 94.86%
- Activity (NCI-H322M): 121.02%
- Activity (MOLT-4): 102.14%
- Activity (NCI-H460): 112.85%
- Activity (UO-31): 82.13%
- Activity (OVCAR-8): 99.11%
- Activity (SR): 96.27%
- Activity (UACC-257): 98.36%
- Activity (HOP-92): 91.19%
- Activity (SW-620): 98.74%
- Activity (OVCAR-5): 93.56%
- Activity (LOX IMVI): 92.97%
- Activity (786-0): 77.33%
- Activity (HCT-116): 106.06%
- Activity (SF-295): 127.24%
- Activity [2]: 96.45%
- Activity (NCI/ADR-RES): 87.3%
- Activity (A549): 102.67%

SMILES: O=C1/C(=C\c2cn(C(=O)c3ccccc3)c3ccccc23)c2ccccc2N1c1c(Cl)cccc1Cl
- Activity (MCF7): 95.7%
- Activity (SK-MEL-2): 102.9%
- Activity (SNB-75): 82.2%
- Activity (MDA-MB-468): 97.7%
- Activity (TK-10): 118.8%
- Activity (A498): 102.8%
- Activity (T47D): 92.4%
- Activity (SK-MEL-5): 107.1%
- Activity (SK-MEL-28): 113.4%
- Activity (CAKI-1): 86.4%
- Activity (DU-145): 119.5%
- Activity (KM12): 111.3%
- Activity (Malme-3M): 106%
- Activity (SF-539): 104%
- Activity (NCI-H23): 97.2%
- Activity (NCI-H522): 90.9%
- Activity (MDA-MB-435): 115.5%
- Activity (U-251): 88.4%
- Activity (IGROV-1): 99.2%
- Activity (MDA-MB-231): 103.3%
- Activity (HT-29): 103.4%
- Activity (COLO 205): 122.5%
- Activity (PC-3): 71.8%
- Activity (NCI-H226): 94.8%
- Activity (SN12C): 89.5%
- Activity (M14): 104.2%
- Activity (CCRF-CEM): 111.2%
- Activity (UACC-62): 95.4%
- Activity (HOP-62): 94.2%
- Activity [1]: 100.6%
- Activity (OVCAR-4): 99.5%
- Activity (BT-549): 106.5%
- Activity (HL-60(TB)): 102.5%
- Activity (K562): 114.6%
- Activity (SF-268): 99.9%
- Activity (EKVX): 97.7%
- Activity (ACHN): 97.6%
- Activity (RXF 393): 150.7%
- Activity (HCT-15): 66.3%
- Activity (OVCAR-3): 116.1%
- Activity (SK-OV-3): 111.6%
- Activity (HCC 2998): 101.6%
- Activity (NCI-H322M): 111.9%
- Activity (MOLT-4): 89.6%
- Activity (NCI-H460): 111.1%
- Activity (UO-31): 76.9%
- Activity (OVCAR-8): 113.1%
- Activity (SR): 99.5%
- Activity (UACC-257): 123.3%
- Activity (HOP-92): 79.8%
- Activity (SW-620): 104.6%
- Activity (OVCAR-5): 94.2%
- Activity (LOX IMVI): 97.6%
- Activity (786-0): 90.7%
- Activity (HCT-116): 94%
- Activity (SF-295): 126.6%
- Activity [2]: 107.3%
- Activity (NCI/ADR-RES): 99.7%
- Activity (A549): 110%
